# APP 5UTR inh: APP translation inhibition. inhibition, % at 2 µM. actives 0.82% (n = 190,000). SH-SY5Y APP 5'UTR-luciferase reporter, luminescence. AID 1285;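 active means inhibition above a set limit, derived from the sample mean plus 3 SD, cut at about 45% in these data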
# STAT1 activator: STAT1 signaling activation; actives 2.6% (n = 200,000); AID 932; activation (% of control), % at 5.5 µM; NIH 3T3 STAT1-luciferase reporter, IFN-gamma, luminescence; 100% = IFN-gamma alone, no compound;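 active means activation above the screen-wide mean activation plus 3 SD, cut at about 130% in these data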
# FLuc inhib CS: counter-screen for luciferase assay inhibitors: firefly luciferase inhibition. P08659. ATPLite firefly luciferase biochemical luminescence, 10 min. inhibition, % at 10 µM. actives 1.5% (n = 200,000). AID 1006;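 active means inhibition above about 50% when tested at 10 µM, limit read from the data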
# Target sequence (P08659 whole entry, looked up): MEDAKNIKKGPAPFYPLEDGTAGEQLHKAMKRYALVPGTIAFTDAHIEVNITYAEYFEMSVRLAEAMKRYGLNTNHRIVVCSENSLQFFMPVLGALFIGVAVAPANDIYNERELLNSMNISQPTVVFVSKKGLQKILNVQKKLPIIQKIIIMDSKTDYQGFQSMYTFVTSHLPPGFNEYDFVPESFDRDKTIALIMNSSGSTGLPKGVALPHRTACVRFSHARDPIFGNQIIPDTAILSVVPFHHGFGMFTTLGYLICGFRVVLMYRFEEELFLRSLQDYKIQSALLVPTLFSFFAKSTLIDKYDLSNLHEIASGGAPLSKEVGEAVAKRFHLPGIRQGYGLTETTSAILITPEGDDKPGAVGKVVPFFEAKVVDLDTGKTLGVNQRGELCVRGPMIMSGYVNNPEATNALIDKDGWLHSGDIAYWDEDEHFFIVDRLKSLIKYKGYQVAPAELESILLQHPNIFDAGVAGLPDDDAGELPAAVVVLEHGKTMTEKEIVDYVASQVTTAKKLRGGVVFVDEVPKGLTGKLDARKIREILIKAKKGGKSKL
# FLuc stim CS: affects firefly luciferase, flagging false hits in luciferase stimulation screens. 200,000 tested, under 10 active. ATPlite luciferase biochemical, luminescence, 10 min; 0 = ATP-free wells, 1 = DMSO control. activation factor at 10 µM;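 active means luciferase activation factor, scaled between plate controls, of at least 2 with compound at 10 µM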
#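 System: Luciferase/luciferin detection reagent, cell-free biochemical luciferase assay | Medium: PBS buffer for ATP | Dosing: Test compounds dosed from 2 mM stocks in 100% DMSO | Timing: 10 min at ambient temperature | Signal: Luminescence measurement of luciferase light output | Evaluation: Luciferase activation, seen as luminescence increase over controls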
# APP 5'UTR act: activates APP 5'UTR luciferase reporter; AID 1276; actives 1% (n = 190,000); activation, % at 2 µM; SH-SY5Y APP 5'UTR luciferase reporter, luminescence; zero percent = DMSO vehicle wells;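 active means activation above a set limit, based on mean plus 3 SD of controls, cut at about 140% in these data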
# NF-kB expr up: raises NF-kB expression in human neuronal cells; NF-kB reporter expression; hits give high values; fold change at 12.5 µM; actives 1.6% (n = 190,000); AID 1239; in the data active means fold change above about 3.3
# Hits are given with their value; - = inactive; . = no result shown. Most compounds without a hit are left out; they make up all but 4.8% or so of the library.
SMILES,APP 5UTR inh,STAT1 activator,FLuc inhib CS,FLuc stim CS,APP 5'UTR act,NF-kB expr up
Cc1sc(NC(=O)C2CCCCC2C(=O)O)c(C(N)=O)c1-c1ccccc1 (stereo not given),-,-,55,-,-,-
COc1ccc(OCC(=O)Nc2cccc(-c3nc4ccccc4[nH]3)c2)cc1,-,-,-,-,-,-
O=C(Nc1ccc2c(c1)OCCO2)c1cccnc1,-,129,-,-,-,-
O=C(Nc1nccs1)c1ccc(-c2ccc(Cl)cc2Cl)o1,-,146,69,-,-,-
O=C(/C=C/Nc1cccc([N+](=O)[O-])c1)c1ccco1,-,-,.,.,-,.
CCOc1ccc(C(=O)NCC2OCCc3ccccc32)cc1 (stereo not given),-,-,-,-,-,-
Cc1ccc(Nc2nc(-c3ccccc3)c(CC(=O)O)s2)cc1,-,131.0,-,-,-,-
O=C(Nc1nc(-c2ccc3c(c2)OCCO3)cs1)c1ccc(S(=O)(=O)N2CCCCC2)cc1,-,-,-,-,-,-
COc1ccc(N=Cc2ccc(-c3ccccc3)o2)cc1,-,-,-,-,-,-
CC1CCCC(NC(=S)NC(=O)c2ccccc2Br)C1C (stereo not given),-,-,-,-,-,-
O=C(Cn1nnc2ccccc21)N1CCCCC1,-,-,-,-,-,-
C/C(=C\C(=O)c1ccc(C)o1)Nc1ccc2c(c1)OCO2,-,-,52,-,-,-
COc1ccc(NC(=O)c2csc3c2CCCC3)cc1,-,141.5,-,-,159.3,7.31
COc1ccc(N(CC(=O)N2CCN(c3ccc(Cl)cc3)CC2)S(=O)(=O)c2c(C)n[nH]c2C)cc1,-,-,-,-,-,-
Cc1ccc(Cn2cccc(-c3nc4ccccc4s3)c2=O)cc1,-,140,-,-,-,-
COc1cc(/C=C/c2nc3ccccc3s2)cc(OC)c1O,-,-,-,-,-,-
COc1cccc(C(=O)NCC(=O)n2nc(C)cc2C)c1,-,-,-,-,-,-
Cc1ccc(CNc2ncccc2-c2nc3cc(Cl)ccc3o2)cc1,-,-,-,-,-,-
Cc1c(-c2ccccn2)c(=O)[nH]n1-c1ccc(F)cc1,-,-,60.9,-,-,3.81
COc1ccccc1Nc1nnc(SCC2CCCCO2)s1 (stereo not given),-,-,86,-,176,5.2
CC1(C)CC(=O)C(N=Nc2cc(Cl)c(Cl)c(Cl)c2)=C(O)C1,-,-,-,-,-,-
O=C(NCC(=O)N(CC1CCCO1)C(C(=O)NC1CCCCC1)c1cccnc1)c1cccs1 (stereo not given),-,-,-,-,-,-
Cc1ccc2nc(SCc3nc4ccccc4c(=O)[nH]3)[nH]c2c1,-,-,-,-,-,-
O=Cc1cc2ccccc2nc1SCc1ccc(Cl)cc1,-,-,-,-,-,-
Cc1ccc(NC(=O)CCn2nnc3ccccc32)cc1,-,130,-,-,-,-
SMILES,APP 5UTR inh,STAT1 activator,FLuc inhib CS,FLuc stim CS,APP 5'UTR act,NF-kB expr up
O=C(Cn1cnc2ccccc2c1=O)c1ccc2c(c1)OCCO2,-,137,-,-,151,3.6
O=C(Nc1ccc(CN2CCOCC2)cc1)c1cc2ccccc2o1,-,134,60,-,168,-
Cc1ccc(C(=O)Cn2cnc3ccccc3c2=O)cc1C,-,138,-,-,-,3.3
O=C(NC1CCCCC1)c1cc([N+](=O)[O-])ccc1N1CCCCC1,-,-,-,-,-,-
CC(C)(C)c1ccc(-c2nc(-c3ccncc3)no2)cc1,-,130.4,-,-,216.5,-
O=C(Nc1ccc(Cl)cc1)Nc1ccccc1C(=O)O,-,-,90.1,-,-,4.55
Nc1nc2ccccc2n1C(=O)c1ccc(F)cc1,-,-,91,-,188,-
Cc1nn(-c2ccccc2)c(Cl)c1/C=N/NC(=O)c1ccc(CNc2ccccc2)o1,-,-,-,-,-,-
Cc1cccc(NC(=O)/C=C/c2ccc([N+](=O)[O-])s2)c1,87.8,-,-,-,-,-
O=C(Nc1ccc2nc(-c3cccnc3)[nH]c2c1)C12CC3CC(CC(C3)C1)C2,-,-,-,-,-,-
N/C(=N\OC(=O)C12CC3CC(CC(C3)C1)C2)c1ccccc1,-,-,64.7,-,-,-
COc1ccc(-c2csc(Nc3ccc(C)cn3)n2)cc1,-,139,-,-,-,.
Cc1nc2ccccc2c(=O)n1/N=C/c1cccs1,53,-,-,-,-,-
COc1ccc(NC(=O)CCN2C(=O)C3C4CCC(C4)C3C2=O)cc1 (stereo not given),-,-,-,-,-,-
Cc1ccc(/C=c2/sc3n(c2=O)CCCN=3)o1,-,129,-,-,-,-
Cc1cc(NC(=O)c2ccc3c(c2)OCO3)no1,-,-,62,-,-,-
O=C(COC(=O)C1CCCCC1)Nc1cc([N+](=O)[O-])ccc1F,-,-,-,-,-,-
O=C(/C=C/c1ccc2c(c1)OCO2)Nc1cccnc1,-,-,87,-,162,-
CCN(CC)CCNC(=O)c1ccc(Cl)c(S(=O)(=O)Nc2ccccc2OC)c1,-,-,-,-,-,-
CC(C)c1ccc(NC(=O)CSc2ncccc2C(=O)Oc2cccc([N+](=O)[O-])c2)cc1,-,-,-,-,-,-
Cc1ccc(C(=O)NNC(=O)CCC(=O)Nc2cc(C)on2)cc1,-,-,-,-,-,-
CCOCCCNC(C(=O)Nc1ccc(OC)c(Cl)c1)c1ccccc1 (stereo not given),-,-,-,-,169,-
CC1CCCCN1CCn1c(=S)[nH]c2cc3c(cc2c1=O)OCO3 (stereo not given),-,-,-,-,-,-
COc1ccc(CSc2nnc(Cc3sc(-c4ccccc4)nc3-c3ccccc3)o2)cc1,-,-,-,-,-,-
Cc1ccc2nc(SCC(=O)NCc3ccco3)[nH]c2c1,51,-,-,-,-,-
SMILES,APP 5UTR inh,STAT1 activator,FLuc inhib CS,FLuc stim CS,APP 5'UTR act,NF-kB expr up
O=C(Nc1ccc(N=Nc2ccccc2)cc1)c1ccc(Cl)cc1Cl,-,-,-,-,-,-
O=C(Nc1nc(-c2ccccn2)cs1)c1cc(Cl)ccc1[N+](=O)[O-],76,-,-,-,-,-
Cc1ccc(/C=N\NC(=O)c2csnn2)cc1,-,134.0,65.5,-,-,-
Cc1nn2cc(-c3ccc(-c4ccccc4)cc3)nc2s1,-,-,-,-,-,4.4
COc1cc(SC)ccc1C(=O)NCCOc1ccc(F)cc1,-,135,-,-,-,-
COc1ccc(N=CC2=C(O)CC(C)(C)CC2=O)cc1,-,133.3,-,-,-,-
Cc1nn(-c2ccccc2)c(Cl)c1/C=N/NC(=O)c1ccco1,-,140.8,57.5,-,-,-
CC(=O)Cc1nsc(Nc2ccc(F)cc2)n1,-,-,-,-,-,-
O=C(COc1ccccc1F)N/N=C1\CCCc2ccccc21,-,139,-,-,-,-
O=C(CN(Cc1cccs1)C(=O)CNS(=O)(=O)c1ccc(Cl)cc1)NCC1CCCO1 (stereo not given),-,-,-,-,-,-
CC1(C)CC(=O)C(C=Nc2ccc3c(c2)OCO3)=C(O)C1,-,131.8,-,-,-,-
Cc1ccc(CSc2nnc(-c3ccncc3)n2C)cc1,-,-,-,-,-,-
